Reference: ChEMBL document CHEMBL3044850, “Synthesis and biological activities of novel pyrazole oxime derivatives containing a 2-chloro-5-thiazolyl moiety” (2008)
Converted amounts (≈) assume the structure as drawn. The source made the active and inactive calls. No cut-off for these calls is given here.

Key:
Assay type in all cases: functional
[1] = tested on: Fusarium graminearum; experiment: Fungicidal activity against Fusarium graminearum assessed as growth inhibition at 50 ug/ml at 23 degC after 3 days; conditions: for inhibition of growth at 50 µg/mL: 72 h, read-out: GI
In short: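 Mycelial growth test in agar plates with 50 µg/mL final compound (from 500 µg/mL solution diluted into medium). A 4 mm plug from active mycelium fringe is placed centrally and incubated at 23 °C. Diameter is read after 3 days against a sterile water plus medium blank, in triplicate. Inhibition I = [(C − T)/C] × 100%.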

[2] = tested on: Tetranychus cinnabarinus; experiment: Insecticidal activity against Tetranychus cinnabarinus (carmine spider mite) in soybean tender shoots assessed as mortality at 0.2 mg/ml treated for 5 secs measured after 48 hr
In short: (§1)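 Insects held at 26 °C, 60% relative humidity, 14 h photoperiod. Acetone stock at 0.5 mg/mL is diluted with water containing TW-20. Soybean tender shoots bearing 60 insects are dipped for 5 s, drained, then kept under the same conditions. Mortality is scored after 48 h relative to untreated controls, in triplicate.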

[3] = tested on: Aphis medicaginis; experiment: Insecticidal activity against Aphis medicaginis in soybean tender shoots assessed as mortality at 0.2 mg/ml treated for 5 secs measured after 48 hr; in short: as §1
[4] = tested on: Aphis medicaginis; experiment: Insecticidal activity against Aphis medicaginis in soybean tender shoots assessed as mortality at 0.5 mg/ml treated for 5 secs measured after 48 hr; in short: as §1
[5] = tested on: Cladosporium cucumerinum; experiment: Fungicidal activity against Cladosporium cucumerinum assessed as growth inhibition at 50 ug/ml at 23 degC after 3 days; conditions: 72 h, read-out: GI
In short: (§2)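 Test solutions were made at 500 µg/mL and mixed 1:9 with agar medium to give 50 µg/mL plates. A 4 mm plug from the edge of actively growing mycelium was placed at the plate centre and incubated at 23 °C. Colony diameter was measured after 3 days against a sterile water plus medium blank, in triplicate. Inhibition = [(C − T)/C] × 100%.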

[6] = tested on: Botryosphaeria berengeriana; experiment: Fungicidal activity against Botryosphaeria berengeriana assessed as growth inhibition at 50 ug/ml at 23 degC after 3 days; conditions: for inhibition of growth at 50 µg/mL: 72 h, read-out: GI; in short: as §2
[7] = tested on: Alternaria solani; experiment: Fungicidal activity against Alternaria solani assessed as growth inhibition at 50 ug/ml at 23 degC after 3 days; conditions: for inhibition of growth at 50 µg/mL: 72 h, read-out: GI; in short: as §2
[8] = tested on: Cucumis sativus; experiment: Growth regulation of Cucumis sativus (cucumber) seeds assessed as rhizogenesis at 10 ug/ml at 24 degC after 3 days by cucumber cotyledon test
In short: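 Cucumber seeds (JINKE No. 4) were germinated in the dark at 24 °C for 3 days, and cotyledons of uniform size were selected. Sample in DMF (10 µg/mL) was sprayed onto filter paper and dried, then the paper was wetted with distilled water. Ten cotyledons were incubated in the dark at 24 °C for 3 days. Rhizogenesis was counted per 10 hypocotyls, in triplicate, with a distilled-water control and Student's t test.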

[9] = tested on: Mycosphaerella arachidis; experiment: Fungicidal activity against Mycosphaerella arachidis assessed as growth inhibition at 50 ug/ml at 23 degC after 3 days; conditions: for inhibition of growth at 50 µg/mL: 72 h, read-out: GI; in short: as §2
[10] = tested on: Aphis medicaginis; experiment: Insecticidal activity against Aphis medicaginis in soybean tender shoots assessed as mortality treated for 5 secs measured after 48 hr

Row | Structure (SMILES) | inhibition of growth at 50 µg/mL [1] [%] | mortality at 200 µg/mL [2] [%] | mortality at 200 µg/mL [3] [%] | mortality at 500 µg/mL [4] [%] | inhibition of growth at 50 µg/mL [5] [%] | inhibition of growth at 50 µg/mL [6] [%] | inhibition of growth at 50 µg/mL [7] [%] | Activity [8] [%] | inhibition of growth at 50 µg/mL [9] [%] | growth inhibition (GI) [7] | LC50 [10] [µg/mL] | growth inhibition (GI) [6] | mortality [2] | growth inhibition (GI) [9] | growth inhibition (GI) [1]
1 | Cn1nc(C(F)(F)F)c(/C=N/OCc2cnc(Cl)s2)c1Oc1ccccc1 | 22.4 | 11.2 | 20.2 | 41.4 | 21.6 | 30.3 | 65.6 | -12.5 | 8.7 |  |  |  |  |  | 
2 | Cc1ccc(Oc2c(/C=N/OCc3cnc(Cl)s3)c(C(F)(F)F)nn2C)cc1C | 31.3 | 6.4 | 61.4 | 71.2 | 8.9 | 26.2 | 53.2 | -23.8 | 32.9 |  |  |  |  |  | 
3 | Cc1cccc(Oc2c(/C=N/OCc3cnc(Cl)s3)c(C(F)(F)F)nn2C)c1 | 33.6 | 2.3 | 82.4 | 93.1 | 31.3 | 45.3 | 28 | 22.7 | 11.8 |  |  |  |  |  | 
4 | Cc1nn(C)c(Oc2ccccc2)c1/C=N/OCc1ccc(C(=O)OC(C)(C)C)cc1 [FENPYROXYMATE] | 5.2 | 99.7 | 12.4 | 18.4 | 14.5 | 6.7 | 8.3 | 10.6 | 12.5 |  |  |  |  |  | 
5 | Cn1nc(C(F)(F)F)c(/C=N/OCc2cnc(Cl)s2)c1Oc1ccc(Br)cc1 | 41.6 | 4.3 | 77.4 | 90.4 | 17.5 | 32.9 | 12.4 | 48.5 | 9.2 |  |  |  |  |  | 
6 | Cc1ccccc1Oc1c(/C=N/OCc2cnc(Cl)s2)c(C(F)(F)F)nn1C | 21.2 | 9.3 | 81.3 | 90.4 | 32.6 | 35 | 42.6 | -26.8 | 10 |  |  |  |  |  | 
7 | Cn1nc(C(F)(F)F)c(/C=N/OCc2cnc(Cl)s2)c1Oc1ccccc1Cl | 24.6 | 6.2 | 46.1 | 59.3 | 23.7 | 23.6 |  | 53.9 | 12.6 | inactive |  |  |  |  | 
8 | Cn1nc(C(F)(F)F)c(/C=N/OCc2cnc(Cl)s2)c1Oc1ccc(Cl)cc1Cl | 24.3 | 7.2 | 86.3 | 97.4 | 32.3 |  | 29.2 | 72.3 | 42.5 |  | 22.9 (≈ 47.1 µM) | inactive |  |  | 
9 | Cn1nc(C(F)(F)F)c(/C=N/OCc2cnc(Cl)s2)c1Oc1ccc(C(C)(C)C)cc1 | 12.5 |  | 73.3 | 89.4 | 18.1 | 22.1 | 24.8 | 72.7 |  |  |  |  | inactive | inactive | 
10 | Cn1nc(C(F)(F)F)c(/C=N/OCc2cnc(Cl)s2)c1Oc1ccc(F)cc1 | 29 | 13.4 | 75.3 | 90.2 | 53.4 | 24.2 | 26.9 | 28.6 | 67.2 |  |  |  |  |  | 
11 | Cc1ccc(Oc2c(/C=N/OCc3cnc(Cl)s3)c(C(F)(F)F)nn2C)cc1 | 23.8 | 3.4 | 85.4 | 95.3 | 15.7 | 21 | 34.6 | 43.6 | 5.9 |  |  |  |  |  | 
12 | Cn1nc(C(F)(F)F)c(/C=N/OCc2cnc(Cl)s2)c1Oc1cccc(Cl)c1 | 26.7 | 7.4 | 61.2 | 70.4 | 43.1 | 21.7 | 22.9 | 14.2 | 55.3 |  |  |  |  |  | 
13 | Cn1nc(C(F)(F)F)c(/C=N/OCc2cnc(Cl)s2)c1Oc1ccc(Cl)cc1 | 36.3 |  | 84.4 | 92.3 | 15.4 | 32.1 |  | -34.3 | 11.8 | inactive |  |  | inactive |  | 
14 | COc1ccc(Oc2c(/C=N/OCc3cnc(Cl)s3)c(C(F)(F)F)nn2C)cc1 |  | 13.4 | 83.4 | 92.2 | 12.3 | 46.5 | 14.6 | 30.8 | 22.6 |  |  |  |  |  | inactive
15 | O=[N+]([O-])/N=C1\NCCN1Cc1ccc(Cl)nc1 [IMIDACLOPRID] |  |  | 92.1 | 94.7 |  |  |  |  |  |  | 9.1 (≈ 35.6 µM) |  |  |  | 
16 | Cn1nc(C(F)(F)F)c(/C=N/OCc2cnc(Cl)s2)c1Sc1ccccc1 | 40.8 | 14.4 | 83.4 | 92.2 | 9.7 | 29.5 | 43.5 | 21.8 | 12.7 |  |  |  |  |  | 
17 | CC(C)(C)C(=O)C(Oc1ccc(Cl)cc1)n1cncn1 (centres undefined) [TRIADIMEFON] | 72.6 |  |  |  | 81.5 | 86.7 | 66.1 | 50.2 | 73.4 |  |  |  |  |  | 
18 | Cc1ccc(Cl)c(Oc2c(/C=N/OCc3cnc(Cl)s3)c(C(F)(F)F)nn2C)c1 |  | 17.4 | 69.2 | 83.4 | 48.5 | 29.8 | 32.3 | 37.9 | 10.1 |  |  |  |  |  | inactive
19 | Cn1nc(C(F)(F)F)c(/C=N/OCc2cnc(Cl)s2)c1Sc1ccc(Cl)cc1 | 32.6 | 11.3 | 80.4 | 91.4 | 18.9 | 42.4 | 28.8 | 34.7 | 25.8 |  | 26.2 (≈ 56.1 µM) |  |  |  | 
